Holding throughout (format): ADME
One series relates to Liver microsome. The experiment in a line: Drug level in human liver microsomes treated with 50 uM phenethylisothiocyanate after 30 mins by ESI LC-MS/MS method. To be noted: 0.5 h. A digest of the protocol: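 Human liver microsomes (0.5 mg protein/ml) in 50 mM potassium phosphate pH 7.4, preincubated 5 min with 2 mM GSH. PEITC added to a final 50 µM with NADPH at a final 1.2 mM, then incubated 30 min at 37°C. Controls lacked NADPH. GSH conjugate recovered by C18 solid-phase extraction and analysed by positive-ion LC-MS/MS.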
On the technique in general: Microsomes from liver hold many membrane-bound enzymes, among them those of drug oxidation.

In series [1] the target is T1, Cytochrome P450 2E1 (Homo sapiens, UniProt P05181). The experiment in a line: Drug level assessed as human CYP2E1-mediated compound formation using 50 uM phenethylisothiocyanate in presence of reductase and NADPH after 30 mins by LC-MS/MS method. To be noted: recombinant enzyme, 0.5 h. In outline:
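Recombinant human CYP2E1 (1 µM) with reductase (1 µM) reconstituted in DLPC (100 µg/ml), preincubated with 2 mM GSH. PEITC added to a final 50 µM with NADPH at a final 1.2 mM, then incubated 30 min at 30°C. Controls lacked NADPH. Metabolites and GSH conjugates recovered by C18 solid-phase extraction and analysed by positive-ion ESI LC-MS/MS.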

In series [2] the target is T1, Cytochrome P450 2E1. Nature of the series: Retention time assessed as human CYP2E1-mediated compound formation using 50 uM phenethylisothiocyanate in presence of reductase and NADPH after 30 mins by LC-MS/MS method. To be noted: recombinant enzyme, 0.5 h. In outline:
(§1)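 CYP2E1 (1 µM) and reductase (1 µM) reconstituted with lipid (100 µg/ml) and preincubated with 2 mM GSH. PEITC (final 50 µM) and NADPH (final 1.2 mM) then added, 30 min at 30°C; controls ran without NADPH. Products were taken up by C18 solid-phase extraction and analysed by positive-ion ESI LC-MS/MS, one full scan plus two data-dependent scans.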

For series [3], the target named is T1, Cytochrome P450 2E1. Nature of the series: Inhibition of human CYP2E1 expressed in Escherichia coli MV1304 assessed as reduction in 7-EFC O-de-ethylation activity by spectrofluorometry. A digest of the protocol: (§2)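 Primary mix: 1 µM CYP2E1, 1 µM reductase, 100 µg/ml DLPC and catalase in 50 mM K phosphate pH 7.4, with PEITC 0–50 µM (methanol 1% final). Started with 1.2 mM NADPH at 30°C and sampled at 0–5 min. Aliquots assayed for 10 min with 0.1 mM 7-EFC and 0.2 mM NADPH; fluorescence read at ex 410/em 510 nm. Inactivation kinetics from a double-reciprocal plot. Six experiments in duplicate.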

For series [4], the target named is T1, Cytochrome P450 2E1. The experiment in a line: Inhibition of human CYP2E1 expressed in Escherichia coli MV1304 assessed as reduction in 7-EFC O-de-ethylation activity in absence of cytochrome b5 by spectrofluorometry. In outline: as §2
Series [5] has as its target T1, Cytochrome P450 2E1. The experiment in a line: Inactivation of human CYP2E1 expressed in Escherichia coli MV1304 assessed as remaining P450 level at 25 uM in presence of 1.2 mM NADPH after dialysis by CO difference spectral method. In outline:
(§3)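 CYP2E1 and reductase (1 µM each) reconstituted with DLPC (100 µg/ml) plus catalase in 50 mM K phosphate pH 7.4. Incubated 10 min at 30°C with 25 µM PEITC ± 1.2 mM NADPH; control had neither. Then dialysed overnight at 4°C against phosphate buffer with 20% glycerol and 0.1 mM EDTA. Read-outs: P450 by reduced CO difference spectrum (ε450 91 mM⁻¹cm⁻¹), heme by HPLC, and 7-EFC O-de-ethylation after re-adding lipid (50 µg/ml) ± fresh reductase (1 µM). Two experiments in duplicate.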

Series [6] concerns the target T2, CYP2E1 (Homo sapiens, UniProt P05181). The experiment in a line: Inactivation of human CYP2E1 expressed in Escherichia coli MV1304 assessed as remaining enzyme activity at 25 uM in presence of 1.2 mM NADPH after dialysis by 7-EFC O-de-ethylation activity detection based spectrofluorometry. To be noted: probe 7-EFC (O-de-ethylation), read-out: Activity. In outline:
as §3

Series [7] deals with T2, CYP2E1. The experiment in a line: Inactivation of human CYP2E1 expressed in Escherichia coli MV1304 assessed as remaining enzyme activity at 25 uM after dialysis in presence of fresh reductase by 7-EFC O-de-ethylation activity detection based spectrofluorometry. To be noted: probe 7-EFC (O-de-ethylation), read-out: Activity. In outline: as §3
In series [8] the target is T1, Cytochrome P450 2E1. Nature of the series: Inhibition of human CYP2E1 expressed in Escherichia coli MV1304 assessed as reduction in 7-EFC O-de-ethylation activity at 50 uM added 1 min before NADPH addition in presence of 1 mM GSH by spectrofluorometry. The settings on record: TDE = time-dependent effect. In outline:
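Reconstituted CYP2E1/reductase (1 µM each, DLPC, catalase, pH 7.4 phosphate). Arms: 1.2 mM NADPH alone, with 50 µM PEITC, or with 50 µM PEITC plus 1 mM GSH. PEITC added 1 min before NADPH; incubation at 30°C. Residual 7-EFC O-de-ethylation measured at 0, 2, 4, 6 and 12 min by 7-HFC fluorescence.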

The target in series [9] is T1, Cytochrome P450 2E1. The experiment in a line: Inactivation of human CYP2E1 expressed in Escherichia coli MV1304 assessed as remaining P450 level at 25 uM after dialysis by CO difference spectral method. A digest of the protocol: as §3
Series [10] addresses T2, CYP2E1. Nature of the series: Inactivation of human CYP2E1 expressed in Escherichia coli MV1304 assessed as remaining enzyme activity at 25 uM after dialysis by 7-EFC O-de-ethylation activity detection based spectrofluorometry. The settings on record: probe 7-EFC (O-de-ethylation), read-out: Activity. A digest of the protocol:
as §3

Series [11] deals with T1, Cytochrome P450 2E1. The experiment in a line: (§4) Inhibition of human CYP2E1 expressed in Escherichia coli MV1304 assessed as reduction in 7-EFC O-de-ethylation activity by spectrofluorometry based double reciprocal plot. A digest of the protocol: (§5)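 Reconstituted CYP2E1 (1 µM) with reductase (1 µM), 100 µg/ml DLPC and catalase, in 50 mM KPi pH 7.4. PEITC 0–50 µM was added (1% methanol final) and the reaction started with 1.2 mM NADPH at 30°C. Aliquots taken at 0–5 min were assayed for 10 min with 0.1 mM 7-EFC and 0.2 mM NADPH; 7-HFC fluorescence was read. Inactivation rates were analysed by double-reciprocal plot. Six experiments, each in duplicate.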

Series [12] concerns the target T2, CYP2E1. The description is as §4. The settings on record: human, probe 7-EFC (O-de-ethylation). In outline: as §5
Series [13] has as its target T1, Cytochrome P450 2E1. The experiment in a line: Inactivation of human CYP2E1 expressed in Escherichia coli MV1304 assessed as remaining heme level at 25 uM in presence of 1.2 mM NADPH after dialysis by HPLC method. In outline:
as §3

In series [14] the target is T1, Cytochrome P450 2E1. The experiment in a line: Inhibition of human CYP2E1 expressed in Escherichia coli MV1304 assessed as partition ratio for enzyme inactivation. In outline: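 Reconstituted CYP2E1 (1 µM) with reductase (1 µM), 100 µg/ml DLPC and catalase, in 50 mM KPi pH 7.4. Incubated with increasing PEITC plus 1.2 mM NADPH for 10 min at 30°C until inactivation was complete. Residual 7-EFC O-de-ethylation was read by fluorescence (ex 410/em 510 nm). Percent activity remaining was plotted against PEITC:P450 molar ratio. The turnover number (r+1) was taken from the intercept of the regression lines. Mean of three experiments.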

Series [15] deals with T1, Cytochrome P450 2E1. The experiment in a line: Inactivation of human CYP2E1 expressed in Escherichia coli MV1304 assessed as remaining heme level at 25 uM after dialysis by HPLC method. In outline: as §3
Series [16] has as its target T1, Cytochrome P450 2E1. The experiment in a line: Drug metabolism assessed as human CYP2E1-mediated phenethylamine formation at 50 uM in presence of reductase and absence of NADPH after 30 mins by LC-MS/MS method. The settings on record: recombinant enzyme, 0.5 h. A digest of the protocol:
as §1

Series [17] addresses T1, Cytochrome P450 2E1. Nature of the series: Covalent binding to human CYP2E1 expressed in Escherichia coli MV1304 assessed as protein-adduct formation at 25 uM after 10 mins by ESI LC-MS/MS method. A digest of the protocol:
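CYP2E1 (1 µM) reconstituted with lipid only (100 µg/ml), no reductase, incubated 10 min at 30°C; control received methanol. Samples (50 µl) analysed by ESI LC-MS/MS on a C18 reverse-phase column equilibrated with 35% acetonitrile/0.1% TFA. Protein envelopes deconvoluted to give the intact protein mass. Mean of two injections.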

Series [18] has as its target T2, CYP2E1. The experiment in a line: Inactivation of human CYP2E1 expressed in Escherichia coli MV1304 assessed as remaining enzyme activity at 25 uM in presence of 1.2 mM NADPH after dialysis in presence of fresh reductase by 7-EFC O-de-ethylation activity detection based spectrofluorometry. The settings on record: probe 7-EFC (O-de-ethylation), read-out: Activity. In outline:
as §3

In series [19] the target is T1, Cytochrome P450 2E1. The experiment in a line: Drug metabolism assessed as human CYP2E1-mediated phenethylamine formation at 50 uM in presence of reductase and NADPH after 30 mins by LC-MS/MS method. To be noted: recombinant enzyme, 0.5 h. In outline:
as §1

The target of series [20] is T1, Cytochrome P450 2E1. Nature of the series: Inhibition of human CYP2E1 expressed in Escherichia coli MV1304 assessed as reduction in 7-EFC O-de-ethylation activity at 10 uM after 10 mins in presence of reductase by spectrofluorometry. A digest of the protocol:
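Reconstituted CYP2E1/reductase (1 µM each, 100 µg/ml DLPC, catalase, 50 mM K phosphate pH 7.4) incubated 10 min at 30°C with PIC at 0- to 100-fold molar excess; PIC in acetonitrile, 1% final. Aliquots diluted into secondary mix (0.1 mM 7-EFC, 0.2 mM NADPH, BSA) for 10 min; 7-HFC read at ex 410/em 510 nm. Three experiments in duplicate.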

pKi: −log10 of the molar value.

T1 sequence (P05181 whole entry): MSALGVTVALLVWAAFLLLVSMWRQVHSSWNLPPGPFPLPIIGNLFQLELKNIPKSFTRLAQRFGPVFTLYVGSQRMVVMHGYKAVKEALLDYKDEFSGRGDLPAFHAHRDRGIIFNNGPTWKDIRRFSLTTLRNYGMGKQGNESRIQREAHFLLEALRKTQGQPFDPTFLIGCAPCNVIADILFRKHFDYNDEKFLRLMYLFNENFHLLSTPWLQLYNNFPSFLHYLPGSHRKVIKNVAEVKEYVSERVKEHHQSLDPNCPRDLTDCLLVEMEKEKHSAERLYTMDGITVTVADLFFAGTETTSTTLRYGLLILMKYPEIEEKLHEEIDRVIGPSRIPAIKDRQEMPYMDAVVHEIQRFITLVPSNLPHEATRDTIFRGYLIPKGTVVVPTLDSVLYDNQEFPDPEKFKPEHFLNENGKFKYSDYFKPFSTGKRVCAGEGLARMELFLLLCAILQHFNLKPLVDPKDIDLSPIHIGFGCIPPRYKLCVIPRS
T2 sequence (P05181 whole entry): as above

Turning to `N[C@@H](CCC(=O)N[C@@H](CSC(=O)NCCc1ccccc1)C(=O)NCC(=O)O)C(=O)O`, the Drug metabolism entry with Liver microsome and on Cytochrome P450 2E1 [1] was “metabolite_detected” in each case.
For `NCCc1ccccc1` [PHENETHYLAMINE], on Cytochrome P450 2E1 [2], the Retention_time was determined as 12.7 min.
As to `N[C@@H](CCC(=O)N[C@@H](CSC(=S)NCCc1ccccc1)C(=O)NCC(=O)O)C(=O)O`, the Retention_time at Cytochrome P450 2E1 [2] worked out at 16.7 min. On Cytochrome P450 2E1 [1], the Drug metabolism entry is given as “metabolite_detected”.
Usually pKi stands for the Ki on a negative log10 scale, so that one unit is a factor of ten. The kinact is the maximal first-order rate at which the target is inactivated. On to `S=C=NCCc1ccccc1` [PHENETHYLISOTHIOCYANATE], for which the “inhibition (INH)” value on Cytochrome P450 2E1 [3] was “Dose-dependent effect and tde”; on Cytochrome P450 2E1 [4], “Active”; on Cytochrome P450 2E1 [8] it was “tde”. In addition, the Activity at Cytochrome P450 2E1 [5] is on record as 42%; at Cytochrome P450 2E1 [9] it was 93%; at Cytochrome P450 2E1 [13], 64%; on Cytochrome P450 2E1 [15], 100%; on Cytochrome P450 2E1 [17] it was “Not Active”. Also, the activity at 25 µM at CYP2E1 [6] amounted to 27%; on CYP2E1 [7] it was 85%; at CYP2E1 [10] it was 82%; at CYP2E1 [18], 26%. Further, at Cytochrome P450 2E1 [11], the pKi was 4.96. Besides, the kinact on CYP2E1 [12] is 0.00383 s⁻¹. The Ratio on Cytochrome P450 2E1 [14] is 12. The values for the Drug metabolism entry at Cytochrome P450 2E1 [16] and at Cytochrome P450 2E1 [19] were “metabolite_not_detected” and “metabolite_detected”, respectively.
As to `O=C=NCCc1ccccc1` [PHENETHYL ISOCYANATE], on Cytochrome P450 2E1 [20], the “inhibition (INH)” value is “Not Active”.

Values taken from ChEMBL document CHEMBL3526007, “The inactivation of human CYP2E1 by phenethyl isothiocyanate, a naturally occurring chemopreventive agent, and its oxidative bioactivation” (Drug Metab Dispos, 2013).
